Experimental data gathered from unrelated publications.
Protocols differ between the studies behind these lines.
PDE4D: 3',5'-cyclic-AMP phosphodiesterase 4D (PDE4D, Homo sapiens, UniProt Q08499)
MTNR1B: Melatonin receptor type 1B (MTNR1B, Homo sapiens, UniProt P49286)

Nc1ncc(-c2nc(N3CCOCC3)nc(N3CCOCC3)n2)c(C(F)F)n1 — remaining binding (Non-receptor tyrosine-protein kinase TNK1 (TNK1, Homo sapiens, UniProt Q13470); binding, competition with immobilised ligand; 10 µM): 83%
C=C(C)[C@@H]1CC=C2C(=CC[C@]3(C)[C@@H]([C@@H](CCC=C(C)C)C(=O)O)[C@H](O)C[C@@]23C)[C@@]1(C)CCC(=O)O — inhibition (PDE4D; enzyme activity, inhibitor, radiometric; 50 µM): 51.7%
COc1ncccc1-c1cnn2ccc(N3CCN(C(=O)OC(C)C)CC3)nc12 — remaining binding (Mitogen-activated protein kinase 7 (MAPK7, Homo sapiens, UniProt Q13164); binding, competition with immobilised ligand; 1 µM): 100%
O=C(O)c1ccccc1O — inhibition (PDE4D; enzyme activity, inhibitor, radiometric; 50 µM): 3.34%
CCN(CC)CCCC[C@H](NC(=O)[C@H](CC(C)C)NC(=O)[C@H](C)NC(=O)[C@H](Cc1ccccc1)NC(=O)c1ccc(C(C)(C)C)cc1)C(=O)N[C@@H](CO)C(=O)OC — ΔTm (Bromodomain adjacent to zinc finger domain protein 1A (BAZ1A, Homo sapiens, UniProt Q9NRL2); thermal stability, DSF; 25 µM): -1.44 °C
COc1ccc2cccc(C(CO)CNC(=O)CF)c2c1 (stereo not shown) — Emax (MTNR1B; GTPγS binding, agonist, radiometric; cell membranes): 99%
Cc1nn(C)cc1-c1nc2c(N3CCN(Cc4ccc(Cl)cc4)CC3)c(Cl)cnc2[nH]1 — remaining binding (Calcium/calmodulin-dependent protein kinase type 1G (CAMK1G, Homo sapiens, UniProt Q96NX5); binding, competition with immobilised ligand; 1 µM): 100%
COc1ccc2[nH]cc(CCNC(=O)CI)c2c1 — Emax (MTNR1B; β-arrestin recruitment, agonist; MT2; 90 min): 92%
CC1(C)[C@@H](O[C@H]2O[C@H](C(=O)O)[C@@H](O)[C@H](O)[C@H]2O[C@@H]2O[C@H](C(=O)O)[C@@H](O)[C@H](O)[C@H]2O)CC[C@]2(C)[C@H]3C(=O)C=C4[C@@H]5C[C@@](C)(C(=O)O)CC[C@]5(C)CC[C@@]4(C)[C@]3(C)CC[C@@H]12 — inhibition (PDE4D; enzyme activity, inhibitor, radiometric; 50 µM): 10.9%
CC[C@H](C)[C@@H]1NC(=O)[C@@H]2CSSC[C@H](NC(=O)[C@@H](NC(=O)CN)[C@@H](C)O)C(=O)N[C@@H](CC(N)=O)C(=O)N[C@@H]([C@@H](C)O)C(=O)N3CCC[C@H]3C(=O)NCC(=O)N[C@H]3CSSC[C@H](NC(=O)[C@H](CCSC)NC(=O)[C@H](CC(C)C)NC(=O)[C@H](CCCNC(=N)N)NC(=O)CNC(=O)CNC(=O)[C@H](CC(=O)O)NC1=O)C(=O)NCC(=O)N[C@@H](CCC(=O)O)C(=O)N[C@@H]([C@@H](C)O)C(=O)N[C@H](C(=O)N[C@H](C(=O)NCC(=O)O)C(C)C)CSSC[C@H](NC(=O)[C@H]([C@@H](C)O)NC3=O)C(=O)N[C@@H](CO)C(=O)N[C@@H](Cc1c[nH]c3ccccc13)C(=O)N1CCC[C@H]1C(=O)N[C@@H](C(C)C)C(=O)N2 — kon (Prothrombin (F2, Homo sapiens, UniProt P00734); binding, SPR): 1000 to 10000 M⁻¹ s⁻¹
